Assay [1] in a line: inhibitors of TNFa-induced NFkB p65 translocation, primary screen, imaging, HUVEC, MLSMR starter and 10KST1 sets (AID 438).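 Further: compound added about 3h40 before a 20 min TNFalpha stimulation.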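 On inhibition: signal is the nuclear over cytoplasmic p65 intensity ratio per well.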 Particulars: HUVEC TNFa-induced p65 nuclear translocation; cell count: measured here: nuclei count (cytotoxicity indicator), at 2.08 µM; inhibition: at 2 µM, stronger effect = higher value, 0% TNFa-plus-vehicle, 100% no-TNFa wells.
The nature of assay [2]: inhibitors of E-selectin induction by TNFa, primary screen, imaging, HUVEC, immunofluorescence, MLSMR starter and 10KST1 sets (AID 487;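 active means visually confirmed hit in the image check and inhibition above 20%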;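 on inhibition: signal is fraction of cell area covered by stained E-selectin grains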;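 on nuclei count: 100% = median nuclei count of all wells on the same plate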). Conditions: HUVEC TNFalpha-induced E-selectin immunofluorescence imaging, at 2 µM; inhibition: stronger effect = higher value; nuclei count: measured here: cell number, toxicity.
Assay [3] is described as follows: DUSP6 inhibitors restoring Erk phosphorylation by chemical complementation, primary imaging in DUSP6-transfected HeLa (AID 609;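 active means compounds giving at least 50% inhibition in the cell-based MKP-3 phosphatase rescue imaging test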;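 on inhibition: phospho-Erk level distribution per well compared with pooled transfected vehicle control wells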). Particulars: HeLa MKP-3 transfected, phospho-Erk imaging KS statistic, at 10 µM, cells stimulated with TPA for 15 min.
Assay [4] concerns the target Dual specificity protein phosphatase 6 (Homo sapiens) (UniProt Q16828). The description is as above. Conditions: HeLa MKP-3 transfected, phospho-Erk imaging KS statistic; at 10 µM; stronger effect = higher value; cells stimulated with TPA for 15 min.
Assay [5] has as its target Voltage-gated potassium channel subunit beta-2 (Rattus norvegicus) (UniProt P62483). Briefly: KvBeta enzyme negative modulators, primary screen, biochemical, NADPH fluorescence (AID 622;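 active means fluorescence slope higher than the sample average by over 3 SD, cut at about -0.22 in these data, passing the limit was not always enough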;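 further: slope of raw intensity against log time taken from 70 to 1610 s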). Conditions: recombinant KvBeta, 4-cyanobenzaldehyde reduction, at 10 µM, stronger effect = higher value.
Assay [6] has the same target. Briefly: KvBeta positive modulators, primary screen, biochemical, NADPH fluorescence (AID 623;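 active means NADPH fluorescence slope more negative than the mean of all samples by about 3 SD, 99.7% confidence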;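 further: fluorescence intensity change per second fitted from 20 to 320 s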). Particulars: Recombinant KvBeta, NADPH fluorescence decrease slope, 10 min; at 10 µM; stronger effect = lower value.
Assay [7] addresses Alpha-2C adrenergic receptor (Homo sapiens) (UniProt P18825). Briefly: modulators of alpha2C/GIRK thallium flux, primary screen, cell-based, HEK293 alpha2C/GIRK1/2 (AID 624;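 active means fluorescence slope after compound addition differing from the mean of all screened samples at 99.7% confidence, in either direction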;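 further: slope of fluorescence ratio to pre-addition baseline per second over 15 to 24 s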). Conditions: thallium flux BTC fluorescence, at 10 µM, actives lie on both sides.
The nature of assay [8]: inhibitors of larval lipid processing in zebrafish, primary screen, whole organism, PED6 fluorescence, gall bladder and intestine (AID 686;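 active means a full or partial loss of lipid-probe fluorescence in the fish gall bladder, intestine or both, judged by eye; inactive means no fluorescence loss, or compound toxic to the fish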;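 further: larvae 5 to 7 days old with five fish per well; signal comes from phospholipase A2 cleavage of quenched PED6 carried via bile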). Conditions: Zebrafish larvae PED6 lipid processing, fluorescence scoring; screened at 20 µM (by protocol). The method, boiled down: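 Incubation: overnight exposure of larvae to compound plus PED6 / Test system: live zebrafish larvae aged 5-7 days, whole organism / Amount: 5 larvae per well / Read-out basis: visual per-well fluorescence inhibition score / Signal: visual fluorescence microscopy scoring of gall bladder, gut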

The nature of assay [9]: inhibitors of Chlamydomonas gravitaxis, primary screen, whole organism, Chlamydomonas reinhardtii, WT vs cilia-less mutant, absorbance, 96-well (AID 463189;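 active means inhibition at or above 50% relative to wild type and mutant plate controls; inactive means inhibition below 50%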;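 further: 0% = wild type cc124 cells in DMSO and 100% = ciliumless bld1 mutant cells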). Conditions: OD600 absorbance, 2 days, at 10 µM, stronger effect = higher value.
The mark [10] stands for this setting: measured here: cell density z-score.
Where [11] appears, read: measured here: nuclear c-Myc green intensity z-score.
Where [12] appears, read: measured here: nuclear pErk red intensity z-score, stronger effect = higher value.

Consider 13 molecules from PubChem BioAssay.

SMILES strings stand for the structures. Active and inactive are the calls of the source.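 How the source made its calls, unless noted: active means inhibition above 20% together with a positive visual image hit; inconclusive means visual image hit but inhibition not above 20%; inactive means no visual image hit.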

Chain of Voltage-gated potassium channel subunit beta-2 (Rattus norvegicus) (P62483 whole entry, looked up): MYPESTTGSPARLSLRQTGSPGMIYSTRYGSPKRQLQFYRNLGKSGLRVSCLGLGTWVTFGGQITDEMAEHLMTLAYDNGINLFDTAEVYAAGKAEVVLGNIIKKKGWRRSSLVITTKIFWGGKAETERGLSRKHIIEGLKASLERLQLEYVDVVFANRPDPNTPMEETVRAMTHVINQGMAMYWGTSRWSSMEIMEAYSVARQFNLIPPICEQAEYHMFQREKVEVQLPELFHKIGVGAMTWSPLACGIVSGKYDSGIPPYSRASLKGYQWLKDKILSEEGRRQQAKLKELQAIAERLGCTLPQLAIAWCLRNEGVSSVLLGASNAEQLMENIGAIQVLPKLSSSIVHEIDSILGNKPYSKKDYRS
Chain of Alpha-2C adrenergic receptor (Homo sapiens) (P18825 whole entry, looked up): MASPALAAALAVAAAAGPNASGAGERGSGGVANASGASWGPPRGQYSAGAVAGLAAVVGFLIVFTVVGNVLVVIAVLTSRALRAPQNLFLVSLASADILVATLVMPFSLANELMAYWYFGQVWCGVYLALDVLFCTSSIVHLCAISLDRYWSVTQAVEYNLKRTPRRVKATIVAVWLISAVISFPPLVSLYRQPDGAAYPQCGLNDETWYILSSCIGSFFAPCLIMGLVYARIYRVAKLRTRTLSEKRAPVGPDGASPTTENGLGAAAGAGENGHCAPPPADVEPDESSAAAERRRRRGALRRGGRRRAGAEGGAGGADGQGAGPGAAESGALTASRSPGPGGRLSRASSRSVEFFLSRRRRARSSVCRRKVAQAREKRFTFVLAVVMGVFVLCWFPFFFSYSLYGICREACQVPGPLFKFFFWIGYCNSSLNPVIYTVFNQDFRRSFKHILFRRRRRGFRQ
Chain of Dual specificity protein phosphatase 6 (Homo sapiens) (Q16828 whole entry, looked up): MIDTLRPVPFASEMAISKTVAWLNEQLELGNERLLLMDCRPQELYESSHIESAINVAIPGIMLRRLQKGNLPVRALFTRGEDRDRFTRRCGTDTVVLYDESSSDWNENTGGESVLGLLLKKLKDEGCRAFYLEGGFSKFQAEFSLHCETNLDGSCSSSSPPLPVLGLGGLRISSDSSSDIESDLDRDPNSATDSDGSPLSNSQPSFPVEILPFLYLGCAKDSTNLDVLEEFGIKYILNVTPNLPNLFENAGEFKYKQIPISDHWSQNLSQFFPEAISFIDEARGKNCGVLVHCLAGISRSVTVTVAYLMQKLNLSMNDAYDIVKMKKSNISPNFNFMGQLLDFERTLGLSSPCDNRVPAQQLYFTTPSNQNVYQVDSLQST

Broadly, the inhibition is the relative decrease from the control value, in per cent. As to `Cc1nnc(C)n1/N=C/c1cccn1C`, in [1], the cell count worked out at 300. In addition, the inhibition in [1] was -9.7% (inactive); in [2], -14.9% (inactive); in assay [4], 3.5% (inactive); in assay [9], -5.16% (inactive). Further, the nuclei count in assay [2] worked out at 136%. The z-score in assay [3] (setting [10]) is -0.977; in assay [3] (setting [11]), 2.09; in [3] (setting [12]), -1.42. In addition, the fluorescence slope in assay [5] is -0.412 (inactive). Also, the NADPH fluorescence slope in assay [6] is -0.00014 (inactive). For the same molecule, in assay [7], the slope is 0.00647 (inactive). Besides, in assay [8], the molecule was called inactive.

Turning to `Cc1cc(COc2ccccc2OCCN2CCN(C)CC2)no1`, the cell count in assay [1] was determined as 551. For the same molecule, the inhibition in [1] is -2.5% (inactive); in [2], -128% (inactive); in assay [4] it was 5.95% (inactive); in [9] it was 9.35% (inactive). In [2], the nuclei count came to 134%. Besides, the values for the z-score in assay [3] (setting [10]), in assay [3] (setting [11]) and in assay [3] (setting [12]) were 0.378, -1.63 and 0.134, respectively. Further, the fluorescence slope in assay [5] is -0.514 (inactive). For the same molecule, the NADPH fluorescence slope in [6] is -6.1e-05 (inactive). In addition, in assay [7], the slope is 0.0049 (inactive). In [8], the outcome was inactive.

Take `CCCCn1c2nc3ccccc3nc2c2c(=O)n(CC(C)C)cnc21`: in [1], the cell count was determined as 391. Besides, the inhibition in assay [1] is 2.5% (inactive); in assay [2] it was 21.4% (inactive); in assay [4] it was 17.4% (inactive); in assay [9] it was 33.2% (inactive). In addition, in [2], the nuclei count worked out at 141%. The z-score in assay [3] (setting [10]) is 0.699; in assay [3] (setting [11]), 0.544; in assay [3] (setting [12]), -0.343. Also, in assay [5], the fluorescence slope was -0.436 (inactive). The NADPH fluorescence slope in assay [6] is -9.3e-05 (inactive). Further, the slope in assay [7] is 0.00687 (inactive). Also, the outcome in assay [8] was inactive.

Regarding `Cc1nc(Nc2ncc3c(n2)CC(C)(C)CC3=O)nc2ccccc12`, in assay [1], the cell count was found to be 532. Also, the inhibition in assay [1] was -10.9% (inactive); in assay [2], -13% (inactive); in [4] it was -3.5% (inactive); in assay [9], -7.48% (inactive). Besides, the nuclei count in assay [2] was 195%. The z-score in assay [3] (setting [10]) was -2.93; in assay [3] (setting [11]), -0.197; in [3] (setting [12]) it was 3.21. Besides, the fluorescence slope in assay [5] is -0.376 (inactive). Moreover, the NADPH fluorescence slope in [6] was -2.4e-05 (inactive). The slope in assay [7] was 0.0055 (inactive). For the same molecule, in assay [8], the molecule was called inactive.

Consider `COc1ccccc1C(=O)N1CCN(Cc2ccc3c(c2)OCO3)CC1`, for which the cell count in [1] is 590. Also, the inhibition is -14.5% (inactive) in assay [1], 34.9% (inactive) in [2], -15% (inactive) in assay [4] and 12.2% (inactive) in [9]. Also, in assay [2], the nuclei count came to 183%. Besides, the values for the z-score in assay [3] (setting [10]), in assay [3] (setting [11]) and in assay [3] (setting [12]) were -2.41, 2.03 and 1, respectively. Further, the fluorescence slope in assay [5] is -0.361 (inactive). For the same molecule, the NADPH fluorescence slope in [6] is -4e-05 (inactive). Further, the slope in [7] was 0.0055 (inactive). In addition, the call in assay [8] was inactive.

With `COc1ccc(C(=O)/C=C/Nc2cccc(C)n2)cc1OC`, in assay [1], the cell count was 553. Moreover, the inhibition in assay [1] is -2.4% (inactive); in [2] it was -95.1% (inactive); in assay [4] it was -1.12% (inactive); in assay [9] it was -7.36% (inactive). The nuclei count in [2] worked out at 164%. Also, the z-score was -1.16 in assay [3] (setting [10]), 0.461 in [3] (setting [11]) and 0.22 in assay [3] (setting [12]). For the same molecule, the fluorescence slope in assay [5] was -0.33 (inactive). In addition, in assay [6], the NADPH fluorescence slope is -2.1e-05 (inactive). For the same molecule, the slope in assay [7] was 0.00813 (inactive). Also, the molecule was classed as inactive in [8].

With `COc1ccc(/C=N/n2cncn2)cc1COc1ccc(NC(C)=O)cc1`, in assay [1], the cell count came out at 307. Also, the inhibition in [1] was -11.9% (inactive); in assay [2], -81.9% (inactive); in [4], 24.3% (inactive); in [9] it was -6.96% (inactive). The molecule also registered a nuclei count in assay [2] of 99.2%. The results for the z-score in [3] (setting [10]), in assay [3] (setting [11]) and in [3] (setting [12]) were 1.57, 0.491 and -0.528, respectively. In assay [5], the fluorescence slope was -0.402 (inactive). In addition, the NADPH fluorescence slope in [6] was 3.3e-05 (inactive). The slope in [7] is 0.00513 (inactive). The molecule was classed as inactive in assay [8].

As for `N#CC12CCCCC1CC1CCCCC1(C#N)N2Cc1ccccn1` (centres undefined), the cell count in [1] was 372. The inhibition in assay [1] was -4.4% (inactive); in [2] it was -22.3% (inactive); in [4], -3.98% (inactive); in assay [9], -3.05% (inactive). Also, in assay [2], the nuclei count is 86.1%. In addition, the z-score in assay [3] (setting [10]) is 0.309; in assay [3] (setting [11]), 0.731; in [3] (setting [12]), -1.95. The fluorescence slope in [5] is -0.46 (inactive). In addition, the NADPH fluorescence slope in assay [6] is -0.000337 (inactive). Besides, the slope in assay [7] is 0.0048 (inactive). Also, in assay [8], the call was inactive.

`CCOC(=O)C1=C(CSc2nc3c(cc2C#N)CN(C)CC3)OC(N)=C(C#N)C1c1ccccc1` (centres undefined): in assay [1], the cell count was determined as 616. The inhibition was -8.1% (inactive) in [1], 28.8% (inactive) in [2], -5.62% (inactive) in assay [4] and -1.09% (inactive) in assay [9]. The same molecule yielded a nuclei count in [2] of 169%. In addition, the figures for the z-score in assay [3] (setting [10]), in assay [3] (setting [11]) and in assay [3] (setting [12]) were 1.95, -0.602 and 0.371, respectively. The fluorescence slope in assay [5] was -0.384 (inactive). For the same molecule, in assay [6], the NADPH fluorescence slope was -4.7e-05 (inactive). The slope in [7] is 0.00325 (inactive). Moreover, in assay [8], the result was inactive.

Turning to `COc1c(O)ccc2cnn(-c3ccccc3C)c(=O)c12`, in assay [1], the cell count came out at 557. Besides, the inhibition in [1] was -2.9% (inactive); in assay [2], -53.4% (inactive); in [4] it was 9.61% (inactive); in [9], 1.71% (inactive). The molecule further yielded a nuclei count in assay [2] of 180%. The z-score in assay [3] (setting [10]) was -1.01; in assay [3] (setting [11]), 0.966; in assay [3] (setting [12]) it was 0.382. The fluorescence slope in assay [5] is -0.35 (inactive). The NADPH fluorescence slope in [6] was -1.2e-05 (inactive). For the same molecule, the slope in [7] is 0.00472 (inactive). In addition, in assay [8], the call was inactive.

As to `O=C(NC1(C(F)(F)F)C(=O)Nc2c1c(=O)[nH]c(=O)n2-c1ccccc1)c1cccnc1` (centres undefined), in assay [1], the cell count was determined as 471. Besides, the inhibition in [1] is 1.9% (inactive); in [2] it was -47.1% (inactive); in assay [4], 3.5% (inactive); in [9] it was 32% (inactive). The molecule further yielded a nuclei count in assay [2] of 106%. For the same molecule, the z-score in [3] (setting [10]) was -0.151; in assay [3] (setting [11]), -1.59; in assay [3] (setting [12]) it was 0.837. For the same molecule, in [5], the fluorescence slope is -0.52 (inactive). In addition, in assay [6], the NADPH fluorescence slope is -2.5e-05 (inactive). Further, in assay [7], the slope is 0.00618 (inactive). Moreover, the molecule was classed as inactive in [8].

In the case of `CCN(CC)CCNc1nc2c(c(=O)[nH]c(=O)n2C)n1CCOc1ccccc1`, the cell count in [1] came out at 501. The inhibition in assay [1] was -1.2% (inactive); in [2], -206% (inactive); in [4], 12.3% (inactive); in [9], 0.39% (inactive). In addition, in assay [2], the nuclei count worked out at 135%. Also, the z-score in [3] (setting [10]) was 0.0299; in assay [3] (setting [11]), -1.12; in assay [3] (setting [12]), -0.109. Also, the fluorescence slope in assay [5] is -0.534 (inactive). For the same molecule, in assay [6], the NADPH fluorescence slope was -4.4e-05 (inactive). For the same molecule, in [7], the slope is 0.00521 (inactive). For the same molecule, the molecule was classed as inactive in [8].

Regarding `Cc1ccc2[nH]c3c(N4CCN(Cc5ccccc5)CC4)ncnc3c2c1`, the cell count in assay [1] is 328. The inhibition in [1] is -7.3% (inactive); in [2], -11.9% (inactive); in assay [4] it was 10.5% (inactive); in [9] it was 38.4% (inactive). In addition, the nuclei count in [2] was determined as 148%. The z-score in assay [3] (setting [10]) was 0.594; in assay [3] (setting [11]) it was 0.553; in assay [3] (setting [12]), -0.309. Besides, the fluorescence slope in assay [5] is -0.403 (inactive). For the same molecule, in [6], the NADPH fluorescence slope is -0.000135 (inactive). The slope in assay [7] was 0.00442 (inactive). The outcome in [8] is “inactive; toxic”.
